High-throughput results from PubChem.
Sampled rows, rich in hits. Any-hit rate of the full collection: about 3.1%.
CFTR F508del cor: CFTR F508del correction in bronchial cells. AID 720511. activity (quench increase), % at 7.58 µM. 350,000 tested, 0.36% active. CFBE cells, YFP halide quenching; stimulated with forskolin plus potentiator P3; % fluorescence drop versus neutral controls;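 active = mean added fluorescence quench of at least 8% versus neutral control, with both replicates also reaching 8%; inconclusive = only one of the mean or replicate conditions met; inactive = mean below 8% and not both replicates reaching 8%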;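 note: cells transiently co-express mutant CFTR-F508del with the halide-sensitive YFP; corrector assay measuring rescue of mutant channel to the surface after 24 h compound exposure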
GSIS activator: GLuc luminescence reporter in INS-1E cells, primary screen for activators of glucose-dependent secretion of insulin. INS-1E GLuc reporter insulin secretion, 2-3 h. activation, % at 16.6 µM. 370,000 tested, 0.61% active;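 active = lowest replicate activation of at least 40%, so every replicate reaches that level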
rRNA inh HTS: inhibits bacterial ribosomal RNA function over humanized ribosomes. E. coli WT GFP vs humanized-ribosome RFP mutants, fluorescence, 24 h; active compounds read low; DMSO median 0, no signal -100. GFP signal change (wild-type ribosome), % (test concentration not listed). 350,000 tested, 1.6% active. AID 720706;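 active = significant combined selectivity score with lowered wild-type GFP, culture density cut under 30%, mutant RFP and density less affected; inactive = any of these conditions unmet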
miR-122 sensor: inhibitors of miR-122 in Huh7 cells. activation (reporter increase), % at 12.5 µM. 340,000 tested, 0.3% active. Huh7 miR-122 Renilla luciferase sensor, 48 h; neutral wells = 0, positive control = 100;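 active = mean replicate activation score at least 90 and every replicate individually at or above 90; inconclusive = only one of the two criteria met; inactive = neither criterion met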;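 note: higher luciferase means less miR-122 activity so hits act as miR-122 inhibitors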
Env fusion inh: inhibitors of HIV Env-mediated cell fusion. HeLa-JRFL Env/CEM21 cell fusion, luciferase. inhibition, % at 12.3 µM. 360,000 tested, 1.1% active;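 active = mean replicate inhibition score of at least 50 and every replicate individually at or above 50; inconclusive = only one of the two criteria met; inactive = mean below 50 and not all replicates reaching 50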
Cneo AK release: causes C. neoformans cell lysis; 360,000 tested, 0.2% active; lysis activity, % at 15 µM; adenylate kinase release luminescence, 4 h; normalised: neutral wells 0, clomiphene wells 100;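 active = mean lysis activity across replicates of at least 80%, whatever share of replicates individually reach that level; inactive = mean lysis activity below 80%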
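Assay system: log-phase C. neoformans yeast / Quantity: yeast cell density of 5 × 10^6 cells/mL / Medium: fresh YPD growth medium / Compound: single dose / Timing: static 4 h at 37 °C with compound, 1 h detection / Measured by: adenylate kinase release luminescence / Read-out: lysis from increased AK signal / Benchmarks: Clomiphene as positive lysis control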
A number is an active result; . = inactive; ? = inconclusive; / = no result shown; [ ] = another dose, or the depositor's remark.

SMILES	CFTR F508del cor	GSIS activator	rRNA inh HTS	miR-122 sensor	Env fusion inh	Cneo AK release
Cn1c(COc2ccc(F)cc2)nc2ccccc21	.	.	.	.	.	.
Cc1cccc(-c2ccc([C@@H]3[C@H](CO)N4CCCCN(S(=O)(=O)c5cn(C)cn5)C[C@@H]34)cc2)c1	.	.	.	.	/	.
COc1ccccc1-c1ccc([C@@H]2[C@H](C#N)N(C(=O)C3CC3)[C@H]2CO)cc1	.	.	.	/	.	.
N#Cc1sc2nc(N3CCCCC3)c3c(c2c1N)CCCC3	/	141	/	.	/	.
CC(C)NC(=O)N(C)C[C@@H]1OCCCC[C@@H](C)Oc2ccc(NC(=O)c3ccccc3)cc2C(=O)N([C@@H](C)CO)C[C@@H]1C	.	.	.	.	.	.
CCOc1ccc(NC(=O)c2ccc(F)c(S(=O)(=O)N3CCCC3)c2)cc1	.	/	.	.	.	.
N=c1c2c(n(Cc3cccc(Cl)c3)c3c1CCC3)CCCC2	.	.	-51.8	/	/	/
Cc1ccc(-c2csc3ncn(CC#N)c(=O)c23)cc1	/	.	/	.	.	.
C=CCC[C@H](Cc1ccc(F)cc1)C(=O)OC[C@@H](NC(=O)[C@@H](CC=C)CC(=O)N(CCO)Cc1ccccc1)C(C)(C)C	.	.	.	.	72	.
CCc1ccc(/C=N/NC(=O)c2nnn(-c3nonc3N)c2C(C)C)cc1	.	/	.	.	.	.
C[C@H](CO)N1C[C@H](C)[C@H](CN(C)C(=O)Nc2cccc3ccccc23)OCCCC[C@H](C)Oc2ccc(NC(=O)Nc3cccc4ccccc34)cc2C1=O	.	.	.	.	.	.
CCCNC(=O)C[C@@H]1C[C@H]2c3cc(NC(=O)C4CCOCC4)ccc3O[C@H]2[C@@H](CO)O1	.	.	.	.	.	.
C[C@@H]1CCCCO[C@@H](CN(C)Cc2ccc(C(F)(F)F)cc2)[C@H](C)CN([C@H](C)CO)C(=O)c2cc(NC(=O)c3ccccc3)ccc2O1	.	.	.	.	79[16.7 µM]	.
Cn1c(=O)c(NC2CCCCC2)c2c3c(cccc31)C(=O)c1ccccc1-2	16.0	.	.	/	.	/
Cc1noc(C)c1NC(=O)N(C)C[C@H]1Oc2ccc(NC(=O)Nc3ccc4c(c3)OCO4)cc2C(=O)N([C@@H](C)CO)C[C@H]1C	.	.	.	.	.	.
CNC[C@@H]1OCCCC[C@H](C)Oc2ccc(NC(=O)Nc3ccc(F)cc3)cc2C(=O)N([C@@H](C)CO)C[C@H]1C	.	.	.	.	.	101
CCCNC(=O)N1[C@@H](CO)[C@@H](c2ccc(-c3ccccc3)cc2)[C@@H]1CNC(C)=O	.	.	.	.	/	88
O=C(NC[C@H]1N[C@H](CO)[C@@H]1c1ccccc1)C1CCCC1	.	.	.	125[16.7 µM]	/	.
COc1ccc(CCNC(=O)c2ccc(-c3cccc([N+](=O)[O-])c3)o2)cc1OC	.	.	.	/	.	/
NC(=O)c1cc(Cl)ccc1OCC(=O)NC1CC1	9.0	.	.	.	.	.
Clc1cccc(CN2C3=NCCCN3c3ccccc32)c1	.	.	.	.	.	.
O=Nc1ccc(O)c2ncccc12	16	.	.	.	.	/
CN(C)Cc1nc2ccccc2c(=O)n1Cc1nc(-c2cccc([N+](=O)[O-])c2)cs1	.	.	-23.9	/	.	/
COc1ccc2c3c([nH]c2c1)[C@@H](CO)N(C(=O)CN1CCOCC1)CC31CN(C(=O)NC(C)C)C1	.	.	.	/	/	/
COc1ccc(NC(=S)N2CCC(Cc3ccccc3)CC2)cc1OC	.	.	.	.	.	.
SMILES	CFTR F508del cor	GSIS activator	rRNA inh HTS	miR-122 sensor	Env fusion inh	Cneo AK release
CCC(=O)N1[C@H](C(=O)Nc2ccccc2)[C@@H](CO)[C@@H]2Cn3c(ccc(-c4ccncc4)c3=O)[C@@H]21	.	.	.	.	/	99.0
COc1cc(CN2CCC(n3nccc3NC(=O)C3CCOC3)CC2)ccc1F (centres undefined)	.	45	.	.	.	.
CCCNC(=O)Nc1ccc2c(c1)C(=O)N(C)C[C@@H](OC)[C@H](C)CN(C(=O)c1ccccc1F)[C@@H](C)CO2	.	.	.	/	.	.
CC(=O)Oc1ccc(N(C(C)=O)S(=O)(=O)c2ccccc2)c2ccccc12	.	/	.	.	.	.
CCOC(=O)Cn1c(S(=O)(=O)Cc2ccccc2)nc2ccccc21	.	.	.	/	?	.
COc1ccc(/C=C2\SC(=O)N(CCNC(=O)C3=COCCO3)C2=O)cc1	8.0	.	.	.	.	.
